The subject of data set [1] is Macrophage. The data set is described as follows: Antiinflammatory activity in human macrophages assessed as inhibition of LPS-induced TNFalpha mRNA transcript accumulation at 10 uM preincubated for 30 mins before LPS-challenge measured after 24 hrs post challenge by quantitative PCR analysis. It counts as functional, cell-based. The method, boiled down: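 Monocyte-derived human macrophages were pretreated with 10 µM compound, then stimulated with LPS for 24 h. RNA was extracted and TNFα and IL8 transcripts were quantified by real-time RT-PCR with UPL probes. GAPDH served as reference gene.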

A short description of data set [2]: Antiinflammatory activity in human macrophages assessed as inhibition of LPS-induced IL8 release at 1 uM preincubated for 30 mins before LPS-challenge measured after 24 hrs post challenge by ELISA (reference value: 7.86 +/-0.17 ng/ml). It counts as functional, Macrophage. The method, boiled down:
(§1)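 Human blood PBMC-derived macrophages were used after 10 days of culture. Purity >95% (esterase, CD14, morphology). Cells were pretreated 30 min at 37 °C with compound, then given 100 ng/mL LPS (S. enteritidis) for 24 h. TNFα, IL-1β and IL-8 in conditioned medium were measured by ELISA. Working solutions were endotoxin-tested by LAL (<3 pg/mL).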
(In general: An ELISA detects its analyte on a solid surface through an enzyme-linked reagent.)

Data set [3] in a line: Antiinflammatory activity in human macrophages assessed as inhibition of LPS-induced IL8 release at 5 uM preincubated for 30 mins before LPS-challenge measured after 24 hrs post challenge by ELISA (reference value: 7.86 +/-0.17 ng/ml). It counts as functional, Macrophage. The method, boiled down:
as §1

Data set [4] is described as follows: Antiinflammatory activity in human macrophages assessed as inhibition of LPS-induced IL8 release at 10 uM preincubated for 30 mins before LPS-challenge measured after 24 hrs post challenge by ELISA (reference value: 7.86 +/-0.17 ng/ml). The class given is functional, Macrophage. The method, boiled down: as §1
A short description of data set [5]: Antiinflammatory activity in human macrophages assessed as inhibition of LPS-induced IL8 release at 100 uM preincubated for 30 mins before LPS-challenge measured after 24 hrs post challenge by ELISA (reference value: 7.86 +/-0.17 ng/ml). The class given is functional, Macrophage. Put shortly:
as §1

The nature of data set [6]: Antiinflammatory activity in human macrophages assessed as inhibition of LPS-induced TNFalpha release at 10 '-2 uM preincubated for 30 mins before LPS-challenge measured after 24 hrs post challenge by ELISA (reference value: 1682 +/-190 ng/ml). The class given is functional, Macrophage. The method, boiled down:
as §1

Data set [7] is described as follows: Antiinflammatory activity in human macrophages assessed as inhibition of LPS-induced TNFalpha release at 10 uM preincubated for 30 mins before LPS-challenge measured after 24 hrs post challenge by ELISA (reference value: 1682 +/-190 ng/ml). It counts as functional, Macrophage. Put shortly: as §1
For data set [8], the system named is Macrophage. The data set is described as follows: Antiinflammatory activity in human macrophages assessed as inhibition of LPS-induced IL-8 release at 10 uM preincubated for 30 mins before LPS-challenge measured after 24 hrs post challenge by ELISA. The class given is functional, cell-based. The method, boiled down: as §1
Data set [9] can be described thus: Cytotoxicity against human macrophages at 10 '4 uM after 72 hrs by MTT assay. The conditions noted are these: macrophage. The class given is cell-based.
Data set [10] has as its system CMT93. The data set is described as follows: Increase in ROS production in LPS-stimulated mouse CMT93 cells at 10 uM preincubated for 30 mins before LPS-challenge measured after 24 hrs post challenge by DCFDA fluorescence assay in presence of PPAR-gamma antagonist PD68235. The class given is functional, cell-based.
The subject of data set [11] is CMT93. The data set can be described thus: Increase in ROS production in LPS-stimulated mouse CMT93 cells at 10 uM preincubated for 30 mins before LPS-challenge measured after 30 mins post challenge by DCFDA fluorescence assay (reference value: 2.64 %). It counts as functional, cell-based.
Data set [12] has as its system Macrophage. The data set can be described thus: Antiinflammatory activity in human macrophages assessed as inhibition of LPS-induced increase in IL8 level at 10 uM preincubated for 30 mins before LPS-challenge measured after 24 hrs post challenge by ELISA in presence of PPAR-gamma antagonist PD68235. It counts as functional, cell-based. The method, boiled down: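 Human macrophages were pre-exposed to 20 µM PPARγ antagonist PD68235 alongside 10 µM compound, then challenged with 100 ng/mL LPS. After 24 h, IL8 protein in conditioned medium was measured by ELISA.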

Data set [13] deals with Macrophage. The data set is described as follows: Antiinflammatory activity in human macrophages assessed as inhibition of LPS-induced increase in TNFalpha mRNA transcript at 10 uM preincubated for 30 mins before LPS-challenge measured after 24 hrs post challenge by quantitative PCR analysis in presence of PPAR-gamma antagonist PD68235. It counts as functional, cell-based.

Data set [14] concerns Macrophage. The data set can be described thus: Increase in PPAR-gamma mRNA transcript level in human macrophages at 10 uM by quantitative PCR analysis. It counts as functional, cell-based.
For data set [15], the target named is Transcription factor p65 (Mus musculus) (UniProt Q04207). The data set can be described thus: Inhibition of LPS-induced p65 NF-kappaB activation in mouse CMT93 cells assessed as inhibition of in COX-2 expression at 10 uM preincubated for 30 mins before LPS-challenge measured after 6 hrs post challenge by Western blot analysis. The class given is cell-based. The method, boiled down: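 CMT-93 cells were pretreated with 10 µM compound and stimulated with LPS for 6 h. Lysates were run on 10% SDS-PAGE and transferred to PVDF. Blots were probed overnight at 4 °C for phospho-p65, IκBα or COX-2 (1:1000), with HRP detection.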
Chain of Transcription factor p65 (Mus musculus) (Q04207 whole entry): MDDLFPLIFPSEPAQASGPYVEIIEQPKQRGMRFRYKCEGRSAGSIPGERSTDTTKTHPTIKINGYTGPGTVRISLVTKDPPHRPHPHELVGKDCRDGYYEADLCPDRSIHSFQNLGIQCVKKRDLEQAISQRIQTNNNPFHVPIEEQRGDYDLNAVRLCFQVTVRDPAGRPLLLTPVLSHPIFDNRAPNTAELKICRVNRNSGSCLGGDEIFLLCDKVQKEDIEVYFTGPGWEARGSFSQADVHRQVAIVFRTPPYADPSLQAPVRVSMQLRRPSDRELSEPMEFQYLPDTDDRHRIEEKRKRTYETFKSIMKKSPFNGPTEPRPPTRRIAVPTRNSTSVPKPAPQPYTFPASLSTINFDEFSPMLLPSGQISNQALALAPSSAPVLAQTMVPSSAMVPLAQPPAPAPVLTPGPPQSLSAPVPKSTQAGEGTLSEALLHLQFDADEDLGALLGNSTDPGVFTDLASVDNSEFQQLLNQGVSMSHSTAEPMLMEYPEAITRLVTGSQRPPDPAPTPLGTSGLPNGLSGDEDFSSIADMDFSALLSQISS
Background: Immunoblotting shows a protein as a band on a membrane.

These results are taken from ChEMBL document CHEMBL2331391, “Peroxisome proliferator-activated receptor-γ mediates the anti-inflammatory effect of 3-hydroxy-4-pyridinecarboxylic acid derivatives: synthesis and biological evaluation” (Eur J Med Chem, 2013).

SMILES strings stand for the structures. Active and inactive are the calls of the source. No cut-off for these calls is given here.

As to `C[n+]1ccc(C(=O)O)c(O)c1.[Cl-]`, the inhibition result (in the data set on Macrophage [1]; in the data set with Macrophage [8]; in the data set on Macrophage [12]; in data set [15]) was “Active” in each case. In addition, the Activity in data set [2] was 7.32 ng/mL; in data set [3] it was 7.34 ng/mL; in data set [4], 5.4 ng/mL; in data set [5] it was 4.43 ng/mL; in data set [6], 1654 ng/mL; in [7] it was 1084 ng/mL. In data set [9], the Activity entry is reported as “Toxic”. Moreover, the result in the data set with CMT93 [10] was inactive. Also, the result with CMT93 [11] and with Macrophage [14] was Active. Further, the inhibition result with Macrophage [13] is “inactive”.
